Here are results for 14 compounds from ChEMBL document CHEMBL1155638, “Anti-AIDS agents 38. Anti-HIV activity of 3-O-acyl ursolic acid derivatives” (J Nat Prod, 2000).

Some results are limits rather than exact numbers.

Data set [1] in a line: Therapeutic index, IC50 for human T-lymphoid H9 cells to EC50 for HIV1 3B isolate. As to conditions: read-out: Ratio IC50/EC50; call rule not given here. The data set is classed as cell-based. The gist of the method:
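Ratio of IC50 (Coulter count, mock-infected H9 cells, 4 days) to EC50 (p24 ELISA, HIV-1 IIIB-infected H9 cells, 4 days), both determined in parallel within the same assay.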

Data set [2] has as its system Human immunodeficiency virus 1. Put plainly: Antiviral activity against HIV1 replication in human H9 cells. As to conditions: for EC50: Homo sapiens, H9; for Activity: human, h9.
The test system of a further data set is H9 (human). Put plainly: Cytotoxicity against human H9 cells assessed as growth inhibition after 4 days.

With `CC1(C)CC[C@]2(C(=O)O)CC[C@]3(C)C(=CC[C@@H]4[C@@]5(C)CC[C@H](OC(=O)CC(C)(C)C(=O)O)C(C)(C)[C@@H]5CC[C@]43C)[C@@H]2C1`, the selectivity ratio in data set [1] was 22300.
For `C[C@H]1[C@H](C)CC[C@]2(C(=O)O)CC[C@]3(C)C(=CC[C@@H]4[C@@]5(C)CC[C@H](OC(=O)CC(C)(C)C(=O)O)C(C)(C)[C@@H]5CC[C@]43C)[C@H]12`, the selectivity ratio in data set [1] was 23.6. Further, the EC50 (usually the concentration at which the effect is half-maximal) in data set [2] was determined as 2100 nM. Further, the IC50 (usually the concentration that gives 50% inhibition) with H9 (human) (H9, 96 h) was determined as 49.5 µM.
`C[C@H]1[C@H](C)CC[C@]2(C(=O)O)CC[C@]3(C)C(=CC[C@@H]4[C@@]5(C)CC[C@H](OC(=O)CC(C)(C)CC(=O)O)C(C)(C)[C@@H]5CC[C@]43C)[C@H]12`: in data set [2], the Activity entry is “Not Active”. In addition, the IC50 in the data set on H9 (human) (H9, 96 h) was determined as 7 µM.
Take `C[C@H]1[C@H](C)CC[C@]2(C(=O)O)CC[C@]3(C)C(=CC[C@@H]4[C@@]5(C)CC[C@H](OC(=O)COCC(=O)O)C(C)(C)[C@@H]5CC[C@]43C)[C@H]12`: the selectivity ratio in data set [1] was 156. Besides, in data set [2], the midpoint of the response, the EC50, lay at 310 nM. Besides, in the data set with H9 (human) (H9, 96 h), the IC50 was found to be 48.2 µM.
Turning to `C[C@H]1[C@H](C)CC[C@]2(C(=O)O)CC[C@]3(C)C(=CC[C@@H]4[C@@]5(C)CC[C@H](OC(=O)C(C)(C)CC(=O)O)C(C)(C)[C@@H]5CC[C@]43C)[C@H]12`, the Activity entry in data set [2] was “Not Active”. Besides, the IC50 in the data set with H9 (human) (H9, 96 h) worked out at 30.7 µM.
The corresponding values for `CC(C)CC(=O)O[C@H]1CC[C@]2(C)[C@H]3CC=C4[C@@H]5[C@@H](C)[C@H](C)CC[C@]5(C(=O)O)CC[C@@]4(C)[C@]3(C)CC[C@H]2C1(C)C` are “Not Active” and greater than 18.5 µM.
For the compound `C[C@H]1[C@H](C)CC[C@]2(C(=O)O)CC[C@]3(C)C(=CC[C@@H]4[C@@]5(C)CC[C@H](OC(=O)CC(C)(C)C)C(C)(C)[C@@H]5CC[C@]43C)[C@H]12`, the Activity result in data set [2] was “Not Active”. Also, the IC50 with H9 (human) (H9, 96 h) is greater than 18 µM.
`C[C@H]1[C@H](C)CC[C@]2(C(=O)O)CC[C@]3(C)C(=CC[C@@H]4[C@@]5(C)CC[C@H](OC(=O)CCC(=O)O)C(C)(C)[C@@H]5CC[C@]43C)[C@H]12`: the selectivity ratio in data set [1] came to 2.9. The EC50 in data set [2] amounted to 15300 nM. The IC50 in the data set with H9 (human) (H9, 96 h) is 44.9 µM.
Consider `C[C@H]1[C@H](C)CC[C@]2(C(=O)O)CC[C@]3(C)C(=CC[C@@H]4[C@@]5(C)CC[C@H](OC(=O)CCCC(=O)O)C(C)(C)[C@@H]5CC[C@]43C)[C@H]12`, for which the selectivity ratio in data set [1] worked out at 4.8. For the same compound, the midpoint of the response in data set [2], the EC50, lay at 6400 nM. Besides, the IC50 with H9 (human) (H9, 96 h) was found to be 30.7 µM.
`C[C@H]1[C@H](C)CC[C@]2(C(=O)O)CC[C@]3(C)C(=CC[C@@H]4[C@@]5(C)CC[C@H](O)C(C)(C)[C@@H]5CC[C@]43C)[C@H]12`: the IC50 with H9 (human) (h9) is 1.8 µM.
`C=C(C)[C@@H]1CC[C@]2(C(=O)O)CC[C@]3(C)[C@H](CC[C@@H]4[C@@]5(C)CC[C@H](O)C(C)(C)[C@@H]5CC[C@]43C)[C@@H]12` [BETULINIC ACID]: the selectivity ratio in data set [1] came out at 9.2. Also, the IC50 with H9 (human) (H9, 96 h) was determined as 12.9 µM.
Regarding `C=C(C)[C@@H]1CC[C@]2(C(=O)O)CC[C@]3(C)[C@H](CC[C@@H]4[C@@]5(C)CC[C@H](OC(=O)CC(C)(C)C(=O)O)C(C)(C)[C@@H]5CC[C@]43C)[C@@H]12` [BEVIRIMAT], in data set [1], the selectivity ratio is greater than 20000. Moreover, in data set [2], the EC50 is less than 0.35 nM. The IC50 in the data set on H9 (human) (H9, 96 h) stood at 7 µM.
With `CC1(C)CC[C@]2(C(=O)O)CC[C@]3(C)C(=CC[C@@H]4[C@@]5(C)CC[C@H](O)C(C)(C)[C@@H]5CC[C@]43C)[C@@H]2C1` [OLEANOLIC_ACID], in data set [1], the selectivity ratio came to 12.9.
For the compound `C[C@@H]1CC[C@]2(C(=O)O)CC[C@]3(C)C(=CC[C@@H]4[C@@]5(C)CC[C@H](O)C(C)(C)[C@@H]5CC[C@]43C)[C@@H]2[C@]1(C)O` [POMOLIC ACID], the selectivity ratio in data set [1] turned out to be 16.3. The compound further showed an EC50 in data set [2] of 3000 nM.
